Measurements from ChEMBL document CHEMBL3352809, “Discovery of a Negative Allosteric Modulator of GABAB Receptors” (ACS Med Chem Lett, 2014).
Activity calls are given as the source filed them. The calls are words filed in the database; no cut-off is given here.

Experiments:
[1] = target: T1, GABA-B receptor (Homo sapiens) (UniProt Q9UBS5+O75899); assay: (§1) Negative allosteric modulation of recombinant HA-tagged GB1 subunit/Flag-tagged GB2 subunit receptor (unknown origin) expressed in HEK293 cells co-expressing Gqi9 G-protein assessed as inhibition of GABA-induced IP production by liquid scintillation counting; assay type: cell-based
Outline: (§2)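 IP3 formation in HEK293 cells overexpressing GABA_B receptors (GB1 + GB2) and Gq_i9 chimeric proteins. Compounds were tested at 100 μM against GABA 1 μM, with GABA dose-response curves run with or without compound. Inhibition curves were run with compound titrated in the presence of 1 μM GABA to derive IC50. Data are mean SEM of three independent experiments.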

[2] = target: GABA-B receptor (Homo sapiens, UniProt O75899+Q9UBS5); assay: as §1; assay type: cell-based; outline: as §2
Chain of GABA-B receptor (Q9UBS5 whole entry): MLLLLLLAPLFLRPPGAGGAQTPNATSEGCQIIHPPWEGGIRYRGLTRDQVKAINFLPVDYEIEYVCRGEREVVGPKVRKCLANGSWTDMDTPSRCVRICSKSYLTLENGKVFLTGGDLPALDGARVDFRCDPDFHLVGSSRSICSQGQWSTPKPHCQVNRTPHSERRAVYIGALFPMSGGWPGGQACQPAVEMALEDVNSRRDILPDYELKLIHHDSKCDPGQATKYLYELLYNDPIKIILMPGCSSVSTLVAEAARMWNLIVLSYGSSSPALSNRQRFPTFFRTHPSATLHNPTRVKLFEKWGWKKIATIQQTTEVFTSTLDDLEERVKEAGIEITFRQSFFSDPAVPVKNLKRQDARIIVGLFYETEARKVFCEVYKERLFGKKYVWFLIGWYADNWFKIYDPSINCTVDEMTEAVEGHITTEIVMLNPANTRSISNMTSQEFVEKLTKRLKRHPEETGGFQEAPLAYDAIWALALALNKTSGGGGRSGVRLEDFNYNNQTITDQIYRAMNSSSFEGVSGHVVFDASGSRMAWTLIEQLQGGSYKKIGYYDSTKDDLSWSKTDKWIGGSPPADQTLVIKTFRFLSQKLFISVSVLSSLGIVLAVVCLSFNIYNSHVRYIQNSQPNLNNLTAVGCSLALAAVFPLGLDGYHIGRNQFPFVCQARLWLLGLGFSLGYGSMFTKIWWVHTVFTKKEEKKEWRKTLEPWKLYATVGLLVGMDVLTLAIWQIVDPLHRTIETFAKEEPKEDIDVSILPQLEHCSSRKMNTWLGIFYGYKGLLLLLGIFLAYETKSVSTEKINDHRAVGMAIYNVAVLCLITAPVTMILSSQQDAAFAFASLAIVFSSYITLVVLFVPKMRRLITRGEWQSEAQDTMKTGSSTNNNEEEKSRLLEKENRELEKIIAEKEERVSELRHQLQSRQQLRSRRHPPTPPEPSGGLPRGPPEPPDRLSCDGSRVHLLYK
Chain of GABA-B receptor (O75899 whole entry): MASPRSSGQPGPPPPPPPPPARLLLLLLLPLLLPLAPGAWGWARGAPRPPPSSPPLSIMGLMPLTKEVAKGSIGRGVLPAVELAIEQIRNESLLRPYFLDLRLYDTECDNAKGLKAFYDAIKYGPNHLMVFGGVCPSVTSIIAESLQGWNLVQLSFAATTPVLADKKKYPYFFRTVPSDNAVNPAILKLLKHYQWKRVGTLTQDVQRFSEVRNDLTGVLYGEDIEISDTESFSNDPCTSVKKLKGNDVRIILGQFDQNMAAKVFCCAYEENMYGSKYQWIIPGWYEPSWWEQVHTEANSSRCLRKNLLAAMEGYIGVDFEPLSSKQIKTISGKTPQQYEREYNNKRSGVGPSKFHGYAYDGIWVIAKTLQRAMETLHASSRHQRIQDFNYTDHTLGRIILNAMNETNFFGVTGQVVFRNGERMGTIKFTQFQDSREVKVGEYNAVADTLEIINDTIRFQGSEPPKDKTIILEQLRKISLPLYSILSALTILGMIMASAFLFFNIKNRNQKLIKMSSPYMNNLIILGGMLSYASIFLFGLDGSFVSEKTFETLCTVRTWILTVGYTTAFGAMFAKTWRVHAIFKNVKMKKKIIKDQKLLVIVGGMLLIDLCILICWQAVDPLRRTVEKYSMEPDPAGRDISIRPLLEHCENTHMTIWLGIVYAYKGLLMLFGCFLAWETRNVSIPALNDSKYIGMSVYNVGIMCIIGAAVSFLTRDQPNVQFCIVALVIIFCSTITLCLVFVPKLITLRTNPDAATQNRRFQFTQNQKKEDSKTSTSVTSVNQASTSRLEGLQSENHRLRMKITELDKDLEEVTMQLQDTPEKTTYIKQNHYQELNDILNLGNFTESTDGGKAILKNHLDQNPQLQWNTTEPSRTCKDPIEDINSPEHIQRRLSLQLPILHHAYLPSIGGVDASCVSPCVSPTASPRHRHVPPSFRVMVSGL

[3] = target: T1, GABA-B receptor (Homo sapiens); assay: Negative allosteric modulation of recombinant HA-tagged GB1 subunit/Flag-tagged GB2 subunit receptor (unknown origin) expressed in HEK293 cells co-expressing Gqi9 G-protein assessed as inhibition of GABA-induced Ca2+ release at 50 uM by fluorescence assay; assay type: functional, cell-based
Outline: (§3)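 Test compound was at 50 μM. Agonists were GABA 100 μM for GABA_B and glutamate 10 μM for mGluR1, 2 and 5. Response was compared with agonist alone. Data are mean SEM of three independent experiments.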

[4] = target: Metabotropic glutamate receptor 1 (Homo sapiens) (UniProt Q13255); assay: Negative allosteric modulation of mGluR1 (unknown origin) expressed in HEK293 cells assessed as inhibition of glutamate-induced Ca2+ release at 50 uM by fluorescence assay; assay type: functional, cell-based; outline: as §3
Chain of Metabotropic glutamate receptor 1 (Homo sapiens) (Q13255 19-1194 limits assumed): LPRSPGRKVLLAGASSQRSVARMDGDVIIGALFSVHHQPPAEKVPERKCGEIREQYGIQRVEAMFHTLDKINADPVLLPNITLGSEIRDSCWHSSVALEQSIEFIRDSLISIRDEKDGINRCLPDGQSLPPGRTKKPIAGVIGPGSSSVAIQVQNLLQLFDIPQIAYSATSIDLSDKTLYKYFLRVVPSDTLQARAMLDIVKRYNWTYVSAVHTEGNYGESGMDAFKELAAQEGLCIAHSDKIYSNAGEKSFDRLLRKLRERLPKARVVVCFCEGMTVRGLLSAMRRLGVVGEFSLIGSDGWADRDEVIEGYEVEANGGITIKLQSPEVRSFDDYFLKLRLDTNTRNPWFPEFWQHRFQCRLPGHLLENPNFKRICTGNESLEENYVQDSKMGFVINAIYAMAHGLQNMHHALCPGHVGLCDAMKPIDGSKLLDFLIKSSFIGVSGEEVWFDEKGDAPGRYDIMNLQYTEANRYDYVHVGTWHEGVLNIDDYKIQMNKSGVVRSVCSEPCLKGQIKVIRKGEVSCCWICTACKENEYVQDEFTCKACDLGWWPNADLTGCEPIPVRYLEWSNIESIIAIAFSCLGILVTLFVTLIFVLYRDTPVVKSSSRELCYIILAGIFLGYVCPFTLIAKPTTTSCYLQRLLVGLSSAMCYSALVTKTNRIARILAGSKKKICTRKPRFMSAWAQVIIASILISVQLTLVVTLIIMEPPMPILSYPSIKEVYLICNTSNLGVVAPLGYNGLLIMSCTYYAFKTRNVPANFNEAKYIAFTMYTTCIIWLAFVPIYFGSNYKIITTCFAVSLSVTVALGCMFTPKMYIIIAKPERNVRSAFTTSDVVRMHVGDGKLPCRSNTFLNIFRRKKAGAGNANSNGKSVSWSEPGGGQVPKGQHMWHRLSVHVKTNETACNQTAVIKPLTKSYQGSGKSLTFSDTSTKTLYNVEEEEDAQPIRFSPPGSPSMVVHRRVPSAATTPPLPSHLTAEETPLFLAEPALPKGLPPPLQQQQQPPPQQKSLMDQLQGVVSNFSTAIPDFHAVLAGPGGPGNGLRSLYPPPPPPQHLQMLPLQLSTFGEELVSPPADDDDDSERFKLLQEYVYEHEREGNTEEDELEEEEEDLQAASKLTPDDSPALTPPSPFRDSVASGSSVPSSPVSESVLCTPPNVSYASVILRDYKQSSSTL

[5] = target: Metabotropic glutamate receptor 2 (Homo sapiens) (UniProt Q14416); assay: Negative allosteric modulation of mGluR2 (unknown origin) expressed in HEK293 cells co-expressing Gqi9 G-protein assessed as inhibition of glutamate-induced Ca2+ release at 50 uM by fluorescence assay; assay type: functional, cell-based; outline: as §3
Chain of Metabotropic glutamate receptor 2 (Homo sapiens) (Q14416 19-872 limits assumed): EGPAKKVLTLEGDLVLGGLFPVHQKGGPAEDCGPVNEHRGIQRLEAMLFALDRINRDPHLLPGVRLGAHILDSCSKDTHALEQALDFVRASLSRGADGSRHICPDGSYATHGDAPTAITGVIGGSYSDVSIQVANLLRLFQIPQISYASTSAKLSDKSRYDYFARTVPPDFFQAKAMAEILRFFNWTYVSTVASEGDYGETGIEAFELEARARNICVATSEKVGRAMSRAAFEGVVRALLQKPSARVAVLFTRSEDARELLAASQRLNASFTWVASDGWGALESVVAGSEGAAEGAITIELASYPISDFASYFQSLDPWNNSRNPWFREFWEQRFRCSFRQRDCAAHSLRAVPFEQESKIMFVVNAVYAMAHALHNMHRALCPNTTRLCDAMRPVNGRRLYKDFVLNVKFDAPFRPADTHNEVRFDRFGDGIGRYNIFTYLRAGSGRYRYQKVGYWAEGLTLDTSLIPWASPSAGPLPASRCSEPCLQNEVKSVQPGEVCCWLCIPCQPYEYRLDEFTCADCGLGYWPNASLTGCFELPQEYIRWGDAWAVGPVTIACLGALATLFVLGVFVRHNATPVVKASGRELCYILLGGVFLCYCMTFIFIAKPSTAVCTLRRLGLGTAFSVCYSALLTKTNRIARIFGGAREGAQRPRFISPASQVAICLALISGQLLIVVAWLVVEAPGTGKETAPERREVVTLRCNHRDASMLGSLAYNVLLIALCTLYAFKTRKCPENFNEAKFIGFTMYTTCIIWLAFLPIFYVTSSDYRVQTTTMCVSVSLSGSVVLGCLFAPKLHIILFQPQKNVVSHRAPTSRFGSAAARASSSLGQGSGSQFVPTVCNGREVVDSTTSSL

[6] = target: Metabotropic glutamate receptor 5 (Homo sapiens) (UniProt P41594); assay: Negative allosteric modulation of mGluR5 (unknown origin) expressed in HEK293 cells assessed as inhibition of glutamate-induced Ca2+ release at 50 uM by fluorescence assay; assay type: functional, cell-based; outline: as §3
Chain of Metabotropic glutamate receptor 5 (Homo sapiens) (P41594 21-1212 limits assumed): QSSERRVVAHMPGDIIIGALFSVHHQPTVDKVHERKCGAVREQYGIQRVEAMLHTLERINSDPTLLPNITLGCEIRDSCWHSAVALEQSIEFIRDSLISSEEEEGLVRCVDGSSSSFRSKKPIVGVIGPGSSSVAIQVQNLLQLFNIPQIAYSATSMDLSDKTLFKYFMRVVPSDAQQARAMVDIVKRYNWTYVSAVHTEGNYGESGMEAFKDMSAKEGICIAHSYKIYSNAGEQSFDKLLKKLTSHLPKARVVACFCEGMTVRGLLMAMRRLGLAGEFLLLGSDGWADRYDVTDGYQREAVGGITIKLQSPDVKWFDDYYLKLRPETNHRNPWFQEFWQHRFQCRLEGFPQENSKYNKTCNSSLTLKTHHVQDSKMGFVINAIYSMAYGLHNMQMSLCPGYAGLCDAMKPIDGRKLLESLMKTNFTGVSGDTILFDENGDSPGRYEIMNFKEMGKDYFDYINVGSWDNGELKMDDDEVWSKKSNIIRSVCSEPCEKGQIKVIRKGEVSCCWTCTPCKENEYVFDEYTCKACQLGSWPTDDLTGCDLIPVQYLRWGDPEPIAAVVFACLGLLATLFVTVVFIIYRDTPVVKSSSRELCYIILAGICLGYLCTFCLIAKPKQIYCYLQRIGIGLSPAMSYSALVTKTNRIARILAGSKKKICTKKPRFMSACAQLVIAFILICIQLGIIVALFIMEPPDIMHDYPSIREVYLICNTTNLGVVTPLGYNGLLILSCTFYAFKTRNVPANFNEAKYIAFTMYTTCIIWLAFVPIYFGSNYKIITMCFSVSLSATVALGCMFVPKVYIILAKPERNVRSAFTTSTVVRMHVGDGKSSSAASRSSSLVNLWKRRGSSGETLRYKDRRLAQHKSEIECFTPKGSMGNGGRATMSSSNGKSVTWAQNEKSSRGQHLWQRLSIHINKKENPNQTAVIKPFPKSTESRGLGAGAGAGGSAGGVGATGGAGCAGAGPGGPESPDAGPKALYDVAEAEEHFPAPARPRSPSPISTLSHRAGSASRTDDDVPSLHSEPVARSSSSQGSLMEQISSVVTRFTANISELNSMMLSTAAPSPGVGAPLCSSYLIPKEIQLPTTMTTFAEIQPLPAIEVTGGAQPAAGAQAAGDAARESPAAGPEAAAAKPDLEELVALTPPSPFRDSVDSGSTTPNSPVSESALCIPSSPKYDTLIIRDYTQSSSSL

[7] = target: T1, GABA-B receptor (Homo sapiens); assay: Displacement of [3H]CGP54626 from recombinant HA-tagged GB1 subunit/Flag-tagged GB2 subunit receptor (unknown origin) expressed in CHO cells up to 100 uM by scintillation proximity assay; assay type: cell-based
[8] = system: HEK293; assay: Effect on ERK1/2 protein expression in HEK293 cells at 100 uM by immunoblotting; assay type: functional, cell-based; settings: Homo sapiens
Outline: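 ERK1/2 phosphorylation in HEK293 cells overexpressing GABA_B receptors (GB1 + GB2), stimulated with baclofen (100 μM) or CGP7930 (100 μM), with or without test compound at 100 μM. Data are mean SEM of three independent experiments. Significance was taken versus agonist alone.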

Structure (SMILES)	inhibition [1]	IC50 [2] [µM]	inhibition [3]	inhibition [4]	inhibition [5]	inhibition [6]	inhibition [7]	inhibition [8]
CC(C)(C)c1cc(/C=C/C(=O)C(=O)O)cc(C(C)(C)C)c1O	Dose-dependent effect	37.9	Active	inactive	inactive	inactive	inactive	
COC(O)CC(O)c1cc(C(C)(C)C)c(O)c(C(C)(C)C)c1 (stereo not given)								inactive
CC(C)(C)c1cc(/C=C/C=O)cc(C(C)(C)C)c1O	Dose-dependent effect	21.3						
